Results as given in ChEMBL document CHEMBL1146277, “The discovery of 6-[2-(5-chloro-2-{[(2,4-difluorophenyl)methyl]oxy}phenyl)-1-cyclopenten-1-yl]-2-pyridinecarboxylic acid, GW848687X, a potent and selective prostaglandin EP1 receptor antagonist for the treatment of inflammatory pain” (Bioorg Med Chem Lett, 2007).
The source made the active and inactive calls. The rule behind the calls is not given here.

Key:
[1] = target: T1, Prostaglandin E2 receptor EP3 subtype (Homo sapiens, UniProt P43115); test: Inhibition of human EP3 receptor
T1 sequence (P43115 whole entry): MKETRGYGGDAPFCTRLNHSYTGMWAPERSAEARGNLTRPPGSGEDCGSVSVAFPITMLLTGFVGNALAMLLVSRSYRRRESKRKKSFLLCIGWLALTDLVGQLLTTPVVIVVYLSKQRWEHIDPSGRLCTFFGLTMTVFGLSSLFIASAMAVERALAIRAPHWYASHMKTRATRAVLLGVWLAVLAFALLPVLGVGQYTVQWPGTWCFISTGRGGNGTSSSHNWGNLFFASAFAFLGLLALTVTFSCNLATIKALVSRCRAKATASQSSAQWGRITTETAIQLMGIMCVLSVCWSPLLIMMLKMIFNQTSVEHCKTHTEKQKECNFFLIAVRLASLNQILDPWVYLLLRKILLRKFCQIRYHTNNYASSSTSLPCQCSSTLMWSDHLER

[2] = target: T2, Prostaglandin E2 receptor EP1 subtype (Homo sapiens, UniProt P34995); test: Inhibition of human EP1 receptor
T2 sequence (P34995 whole entry): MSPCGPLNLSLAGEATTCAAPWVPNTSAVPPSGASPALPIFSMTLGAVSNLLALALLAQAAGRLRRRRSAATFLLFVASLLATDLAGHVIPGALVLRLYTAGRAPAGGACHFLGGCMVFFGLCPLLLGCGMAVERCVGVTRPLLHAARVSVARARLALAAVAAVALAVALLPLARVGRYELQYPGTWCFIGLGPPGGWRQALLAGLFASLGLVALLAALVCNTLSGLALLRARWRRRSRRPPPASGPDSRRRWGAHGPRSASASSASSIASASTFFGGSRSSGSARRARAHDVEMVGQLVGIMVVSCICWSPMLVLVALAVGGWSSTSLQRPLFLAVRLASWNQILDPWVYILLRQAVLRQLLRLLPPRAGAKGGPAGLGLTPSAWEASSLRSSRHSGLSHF

[3] = Blood clearance in rat at 1 mg/kg, iv; assay type: ADME, organism-based; parameters: dose 1 mg/kg, route intravenous; conditions: whole blood
[4] = Volume of distribution in rat at 1 mg/kg, iv; assay type: ADME, organism-based; parameters: dose 1 mg/kg, route intravenous; conditions: in vivo, read-out: Vdss
Cytochrome P450 2C9 = Cytochrome P450 2C9 (Homo sapiens, UniProt P11712); test: Inhibition of human CYP2C9; assay type: ADME
Procedure, shortened: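 Inhibition measured in a human recombinant CYP2C9 isozyme assay; IC₅₀ reported in µM.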

[5] = Lipophilicity, log D of the compound; assay type: physicochemical; conditions: octanol/water
[6] = Intrinsic clearance in rat liver microsomes; assay type: ADME, Microsome
Procedure, shortened: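 Rate of metabolism measured as intrinsic clearance (ml/min/g) in a rat microsomal assay.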

[7] = Half life in rat at 1 mg/kg, iv; assay type: ADME, organism-based; parameters: dose 1 mg/kg, route intravenous; conditions: in vivo
Rattus norvegicus [8] = test: Reversal of hypersensitivity in FCA rat model of acute inflammatory pain at 5 mg/kg, po; assay type: functional
Procedure, shortened: (§1)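 Freund's complete adjuvant injected into one hind paw; 24 h later, with hypersensitivity established, rats received a single oral dose of test compound in 1% methylcellulose. Hypersensitivity was read by weight bearing as percent inhibition (reversal) for each dose. Tested either as a single 5 mg/kg po dose or as a 3-point dose response, with ED₅₀ calculated as the dose giving 50% reversal.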

[9] = Half life in dog; assay type: ADME, organism-based, Canis lupus familiaris; conditions: in vivo
Rattus norvegicus [10] = test: Reversal of hypersensitivity in po dosed FCA rat model of acute inflammatory pain; assay type: functional; procedure, shortened: as §1
Rattus norvegicus [11] = test: Reversal of antihyperalgesic effect in chronic rat model of joint pain at 30 mg/kg bid for 5 days
[12] = target: T2, Prostaglandin E2 receptor EP1 subtype; test: Antagonist activity at human EP1 receptor; assay type: functional; conditions: read-out: pA2 (converted)
[13] = Oral bioavailability in rat; assay type: ADME, organism-based; conditions: in vivo
[14] = Half life in rat; assay type: ADME, organism-based; conditions: in vivo
[15] = Blood clearance in rat; assay type: ADME, organism-based; conditions: whole blood
[16] = Oral bioavailability in dog; assay type: ADME, organism-based, Canis lupus familiaris; conditions: in vivo

Chain of Cytochrome P450 2C9 (P11712 whole entry): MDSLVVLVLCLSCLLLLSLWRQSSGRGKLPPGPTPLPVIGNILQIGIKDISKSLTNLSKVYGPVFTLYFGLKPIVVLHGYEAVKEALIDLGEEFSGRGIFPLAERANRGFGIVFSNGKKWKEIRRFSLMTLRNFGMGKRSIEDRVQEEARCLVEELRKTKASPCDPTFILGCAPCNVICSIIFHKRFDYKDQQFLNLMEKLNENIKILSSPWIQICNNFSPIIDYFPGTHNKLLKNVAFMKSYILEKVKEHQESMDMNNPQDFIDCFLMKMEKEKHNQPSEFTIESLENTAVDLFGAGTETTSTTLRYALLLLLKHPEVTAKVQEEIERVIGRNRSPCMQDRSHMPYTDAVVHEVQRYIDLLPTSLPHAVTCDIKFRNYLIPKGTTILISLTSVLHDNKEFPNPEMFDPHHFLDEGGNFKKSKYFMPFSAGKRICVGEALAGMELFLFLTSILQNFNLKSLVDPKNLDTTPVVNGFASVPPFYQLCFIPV

SMILES | IC50 [1] [µM] | IC50 [2] [µM] | further results
CSc1ccc(OCc2ccc(F)cc2)c(C2=C(c3cccc(C(=O)O)c3)CCC2)c1 | > 3.16 | 0.0316 | 
O=C(O)c1cccc(C2=C(c3cc(Br)ccc3OCc3ccc(Cl)cc3)CCC2)c1 | > 3.16 | 0.0126 | clearance [3]: 1.98 L/h/kg; Vd [4]: 0.4 L/kg
O=C(O)c1cccc(C2=C(c3cc(Cl)ccc3OCc3ccccc3)CCC2)c1 | > 3.16 | 0.00501 | 
O=C(O)c1cccc(C2=C(c3ccccc3OCc3ccc(F)cc3F)CCC2)c1 | > 3.16 | 0.0251 | 
O=C(O)c1cccc(C2=C(c3ccccc3OCc3ccc(Cl)cc3F)CCC2)c1 | > 3.16 | 0.0501 | 
CSc1ccc(OCc2ccc(F)cc2F)c(C2=C(c3cccc(C(=O)O)c3)CCC2)c1 | > 3.16 | 0.0158 | 
O=C(O)c1ccnc(C2=C(c3cc(Br)ccc3OCc3ccc(F)cc3)CCC2)c1 |  | 0.00316 | IC50 (Cytochrome P450 2C9): 5 µM; logD [5]: 2.7; CLint scaled [6]: 20 mL/min/g
O=C(O)c1cc(C2=C(c3cc(Cl)ccc3OCc3ccccc3)CCC2)cnn1 |  | 0.0398 | 
O=C(O)c1cccc(C2=C(c3cc(Br)ccc3OCc3ccc(F)cc3)CCC2)c1 | > 3.16 | 0.02 | half-life [7]: 0.2 h; clearance [3]: 2.76 L/h/kg; Vd [4]: 0.7 L/kg
N#Cc1ccc(OCc2ccc(F)cc2F)c(C2=C(c3cccc(C(=O)O)c3)CCC2)c1 | > 3.16 | 0.0398 | 
COc1ccc(COc2ccc(Br)cc2C2=C(c3cccc(C(=O)O)c3)CCC2)cc1 | > 3.16 | 0.0398 | 
CS(=O)(=O)c1ccc(OCc2ccccc2)c(C2=C(c3cccc(C(=O)O)c3)CCC2)c1 | > 3.16 | 0.0794 | 
N#Cc1ccc(OCc2ccccc2)c(C2=C(c3cccc(C(=O)O)c3)CCC2)c1 | > 3.16 | 0.1 | 
N#Cc1ccc(OCc2ccc(Cl)cc2)c(C2=C(c3cccc(C(=O)O)c3)CCC2)c1 | > 3.16 | 0.2 | 
O=C(O)c1cncc(C2=C(c3cc(Cl)ccc3OCc3ccc(F)cc3F)CCC2)n1 |  | 0.002 | Activity (Rattus norvegicus [8]): 52%; IC50 (Cytochrome P450 2C9): 12 µM; logD [5]: 1.6; CLint scaled [6]: 2.6 mL/min/g
CSc1ccc(OCc2ccccc2)c(C2=C(c3cccc(C(=O)O)c3)CCC2)c1 | > 3.16 | 0.0631 | 
O=C(O)c1cnnc(C2=C(c3cc(Cl)ccc3OCc3ccc(F)cc3F)CCC2)c1 |  | 0.00631 | IC50 (Cytochrome P450 2C9): 5.4 µM; logD [5]: 1.2; CLint scaled [6]: 14 mL/min/g

SMILES | IC50 [1] [µM] | IC50 [2] [µM] | further results
O=C(O)c1ccnc(C2=C(c3cc(Cl)ccc3OCc3ccccc3)CCC2)n1 |  | 0.158 | logD [5]: 0.8
O=C(O)c1cc(C2=C(c3cc(Cl)ccc3OCc3ccccc3)CCC2)ncn1 |  | 0.2 | logD [5]: 1.2
CS(=O)(=O)c1ccc(OCc2ccc(F)cc2)c(C2=C(c3cccc(C(=O)O)c3)CCC2)c1 | > 3.16 | 0.0794 | 
O=C(O)c1cccc(C2=C(c3cc(Br)ccc3OCc3ccc(Cl)c(Cl)c3)CCC2)c1 | > 3.16 | 0.1 | 
O=C(O)c1cccc(C2=C(c3cc(Cl)ccc3OCc3ccc(F)cc3F)CCC2)n1 |  | 0.00251 | half-life [9]: 2 h; IC50 (Cytochrome P450 2C9): 14 µM; ED50 (Rattus norvegicus [10]): 1.3 mg/kg; Activity (Rattus norvegicus [11]): Active; Kb [12]: 0.000794 µM; bioavailability [13]: 54%; logD [5]: 2.6; CLint scaled [6]: 2.9 mL/min/g; half-life [14]: 2.2 h; clearance [15]: 0.42 L/h/kg; bioavailability [16]: 53%
O=C(O)c1cccc(C2=C(c3cc(Br)ccc3OCc3ccccc3)CCC2)c1 | > 3.16 | 0.0126 | half-life [7]: 0.3 h; clearance [3]: 3.12 L/h/kg; Vd [4]: 1 L/kg
O=C(O)c1cncc(C2=C(c3cc(C(F)(F)F)ccc3OCc3ccccc3)CCC2)c1 |  | 0.01 | IC50 (Cytochrome P450 2C9): 14 µM; ED50 (Rattus norvegicus [10]): 1.3 mg/kg; logD [5]: 2.7; CLint scaled [6]: 2.2 mL/min/g; half-life [14]: 4.1 h; clearance [15]: 1.32 L/h/kg
Cc1ncc(C2=C(c3cc(Cl)ccc3OCc3ccc(F)cc3)CCC2)cc1C(=O)O |  | 0.00158 | Activity (Rattus norvegicus [8]): <30%; IC50 (Cytochrome P450 2C9): 9 µM; logD [5]: 2.7; CLint scaled [6]: 3.8 mL/min/g
CS(=O)(=O)c1ccc(OCc2ccc(F)cc2F)c(C2=C(c3cccc(C(=O)O)c3)CCC2)c1 | > 3.16 | 0.0158 | 
N#Cc1ccc(OCc2ccc(F)cc2)c(C2=C(c3cccc(C(=O)O)c3)CCC2)c1 | > 3.16 | 0.398 | 
O=C(O)c1cc(C2=C(c3cc(C(F)(F)F)ccc3OCc3ccccc3)CCC2)ccn1 |  | 0.0398 | 
O=C(O)c1cccc(C2=C(c3cc(Br)ccc3OCc3ccc(Cl)cc3F)CCC2)c1 | > 3.16 | 0.00251 | 
COc1ccc(COc2ccccc2C2=C(c3cccc(C(=O)O)c3)CCC2)cc1 | > 3.16 | 0.1 | 
O=C(O)c1cccc(C2=C(c3ccccc3OCc3ccc(Cl)c(Cl)c3)CCC2)c1 | > 3.16 | 0.398 | 
O=C(O)c1cccc(C2=C(c3ccccc3OCc3ccccc3)CCC2)c1 | > 3.16 | 0.00631 | 
O=C(O)c1cccc(C2=C(c3cc(Br)ccc3OCc3ccc(F)cc3F)CCC2)c1 | > 3.16 | 0.00501 | half-life [7]: 0.2 h; clearance [3]: 2.1 L/h/kg; Vd [4]: 0.6 L/kg
